Where “and” joins values, the source holds several entries; their conditions need not be identical. Identical values can stand only once.

The EC50 is the concentration giving half of the maximal effect. The Kp is tissue or fluid exposure divided by exposure in the circulation. As usually defined, the clearance is the volume of plasma or blood freed of the substance per unit of time. High values mean efficient removal, low ones inefficient removal. Broadly, the efflux ratio is a quotient of directional permeabilities that is used to spot active efflux.

Data set [1] addresses T1, Muscarinic acetylcholine receptor M4 (Homo sapiens, UniProt P08173).
T1 sequence (P08173 whole entry): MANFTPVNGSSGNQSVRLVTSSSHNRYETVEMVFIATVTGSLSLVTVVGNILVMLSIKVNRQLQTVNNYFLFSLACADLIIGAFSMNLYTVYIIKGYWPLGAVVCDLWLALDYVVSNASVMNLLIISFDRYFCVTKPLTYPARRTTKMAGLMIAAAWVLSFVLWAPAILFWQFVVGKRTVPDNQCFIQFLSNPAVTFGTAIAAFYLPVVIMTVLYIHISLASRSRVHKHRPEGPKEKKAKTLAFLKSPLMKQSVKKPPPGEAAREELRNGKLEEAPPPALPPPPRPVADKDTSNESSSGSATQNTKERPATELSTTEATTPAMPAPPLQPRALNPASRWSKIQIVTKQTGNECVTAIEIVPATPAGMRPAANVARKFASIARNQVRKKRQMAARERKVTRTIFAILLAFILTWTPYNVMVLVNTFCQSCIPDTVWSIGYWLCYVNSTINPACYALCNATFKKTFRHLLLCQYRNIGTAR
Kind of data set: Positive allosteric modulation of human M4 receptor expressed in CHO cells co-expressing Gqi5 assessed as increase in acetylcholine-induced calcium mobilization.

For data set [2], the target named is T2, Muscarinic acetylcholine receptor M4 (Homo sapiens) (UniProt P08173).
T2 sequence (whole entry): T1 sequence (P08173 whole entry)
Kind of data set: Positive allosteric modulation of human M4 receptor expressed in CHO cells co-expressing Gqi5 assessed as increase in acetylcholine-induced calcium mobilization relative to acetylcholine. In kind it is functional, cell-based. The method in brief:
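Calcium mobilization in CHO cells stably co-expressing hM4 and Gqi5, tested in the presence of a fixed EC20 concentration of acetylcholine. Values are means of three independent experiments, each run in triplicate.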
(Calcium flux is commonly read through the fluorescence of an indicator in the cells.)

The subject of data set [3] is Rattus norvegicus. Kind of data set: Reversal of amphetamine-induced hyperlocomotion in Sprague-Dawley rat at 10 mg/kg, po pretreated 30 mins post habituation in the chamber followed by amphetamine injection after 30 mins measured after 60 mins. In kind it is functional. The method in brief:
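Male Sprague-Dawley rats, n = 6–24 per dose group, were habituated in the chamber for 30 min. The compound or vehicle (10% tween-80 in water, v/v) was then given orally. Amphetamine 0.75 mg/kg was injected subcutaneously 30 min later. Total ambulations over t = 60–120 min gave % reversal of AHL, reported as mean ± SEM.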

The nature of data set [4]: Brain to plasma permeability coefficient, Kp of the compound in Sprague-Dawley rat administered as iv cassette dose measured at 0.25 hrs post dose. The settings on record: for Kp: brain, 0.25 h; for Kp at 0.25 h: Sprague-Dawley, brain and plasma. In kind it is ADME, organism-based.
Data set [5] in a line: Clearance in Sprague-Dawley rat. The note with it: in vivo. It counts as ADME. The method in brief:
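IV and PO pharmacokinetics in male Sprague-Dawley rats, n = 1–3. The oral dose was a 2–3 mg/kg solution. Plasma clearance, Vss and oral bioavailability were determined.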

The species entered for data set [6] is Rattus norvegicus. Kind of data set: Drug metabolism in Sprague-Dawley rat assessed as aldehyde oxidase-mediated metabolism at alpha to 4-pryidyl nitrogen. In kind it is ADME.
The target of data set [7] is T3, Muscarinic acetylcholine receptor M2 (Homo sapiens, UniProt P08172).
T3 sequence (P08172 whole entry): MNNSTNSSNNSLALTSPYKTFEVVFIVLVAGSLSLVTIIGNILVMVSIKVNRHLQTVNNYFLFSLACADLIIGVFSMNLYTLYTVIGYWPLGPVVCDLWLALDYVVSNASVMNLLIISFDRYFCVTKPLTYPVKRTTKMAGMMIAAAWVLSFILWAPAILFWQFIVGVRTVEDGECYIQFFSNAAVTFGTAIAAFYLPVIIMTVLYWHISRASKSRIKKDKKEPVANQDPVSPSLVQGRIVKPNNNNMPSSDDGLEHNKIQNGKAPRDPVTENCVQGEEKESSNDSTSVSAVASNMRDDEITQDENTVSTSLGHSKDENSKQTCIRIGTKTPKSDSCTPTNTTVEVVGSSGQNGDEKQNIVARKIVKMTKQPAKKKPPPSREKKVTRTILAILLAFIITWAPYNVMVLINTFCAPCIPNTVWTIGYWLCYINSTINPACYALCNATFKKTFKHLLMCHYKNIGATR
The data set can be described thus: Activity at human M2 receptor assessed as increase in acetylcholine-induced calcium mobilization. In kind it is functional.

Data set [8] in a line: Elimination half-life in Sprague-Dawley rat. In kind it is ADME. The settings on record: in vivo, read-out: beta t1/2 (converted).
The nature of data set [9]: Ratio of unbound brain to plasma concentration in Sprague-Dawley rat administered as iv cassette dose measured at 0.25 hrs post dose. It counts as ADME, organism-based.
Data set [10] has as its target T4, Muscarinic acetylcholine receptor M2 (Homo sapiens) (UniProt P08172).
T4 sequence (whole entry): T3 sequence (P08172 whole entry)
Kind of data set: Activity at human M2 receptor assessed as increase in acetylcholine-induced calcium mobilization relative to acetylcholine. It counts as functional.

In another data set the test system is MDR1. The data set can be described thus: Efflux ratio of permeability in MDCK2-MDR1 cells. In kind it is ADME, cell-based, Canis lupus familiaris. The settings on record: dog, MDCK-MDR1.

For the molecule `Cc1nnc2sc(C(=O)NC3CN(C(=O)c4ccccc4)C3)c(N)c2c1C`, the half-maximal effective concentration (EC50) in data set [1] was determined as 773 nM. Also, the %max in data set [2] is 85%.
In the case of `Cc1nnc2sc(C(=O)NCc3ccc(S(=O)(=O)C(F)(F)F)cc3)c(N)c2c1C`, the Activity in the data set with Rattus norvegicus [3] is on record as 62%.
In the case of `Cc1nnc2sc(C(=O)NC3CN(c4cncc(F)c4)C3)c(N)c2c1C`, the EC50 in data set [1] is 16 nM. Besides, in [2], the %max came to 90%.
In the same order, the values of `Cc1nnc2sc(C(=O)NC3CN(C(=O)Nc4ccccc4)C3)c(N)c2c1C` are 217 nM and 89%.
`COc1cncc(N2CC(NC(=O)c3sc4nnc(C)c(C)c4c3N)C2)c1`: the EC50 in [1] worked out at 17 nM. Besides, the %max in data set [2] was 88%. The molecule further registered a partition ratio (Kp) in data set [4] below 0.05.
Consider `Cc1nnc2sc(C(=O)NC3CN(c4ccc(F)c(F)c4)C3)c(N)c2c1C`, for which, in [1], the EC50 is 28.8 nM and 30 nM. Moreover, in data set [2], the %max worked out at 84%. In addition, the clearance in data set [5] is 4.4 mL/min/kg.
`Cc1nnc2sc(C(=O)NC3CN(c4cnccn4)C3)c(N)c2c1C`: in data set [1], the EC50 is 78 nM and 74.1 nM. For the same molecule, the %max in [2] was determined as 80%. Further, in data set [4], the partition ratio (Kp) at 0.25 h is below 0.05.
Consider `COc1cc(N2CC(NC(=O)c3sc4nnc(C)c(C)c4c3N)C2)ccn1`, for which the concentration for a half-maximal effect (EC50) in data set [1] is 51 nM. The %max in data set [2] was determined as 86%. For the same molecule, the Drug metabolism entry in the data set filed under Rattus norvegicus [6] is reported as “Metabolite_Detected”.
For the molecule `Cc1nnc2sc(C(=O)NC3CN(c4ccccn4)C3)c(N)c2c1C`, the EC50 in data set [1] came to 124 nM. For the same molecule, the %max in [2] stood at 81%.
`Cc1nnc2sc(C(=O)NC3CN(c4ccc(F)cc4)C3)c(N)c2c1C`: in data set [1], the EC50 is 282 nM. Further, the %max in data set [2] turned out to be 77%.
In the same order, the values of `Cc1nnc2sc(C(=O)NC3CN(C(=O)OCc4ccccc4)C3)c(N)c2c1C` are 30 nM and 81%.
In the same order, the values of `Cc1nnc2sc(C(=O)NC3CN(c4cc(F)nc(F)c4)C3)c(N)c2c1C` are 11 nM and 84%.
As for `Cc1nnc2sc(C(=O)NC3CN(c4ccncn4)C3)c(N)c2c1C`, the EC50 in [1] came to 38 nM. Moreover, the %max in data set [2] was determined as 83%. Besides, in data set [4], the concentration ratio (Kp) at 0.25 h was below 0.05.
`Cc1nnc2sc(C(=O)NC3CN(c4ccc(F)cc4F)C3)c(N)c2c1C`: in data set [1], the 50% effective concentration (EC50) worked out at 37 nM. The %max in data set [2] stood at 94%.
On to `Cc1nnc2sc(C(=O)NC3CN(c4nc5ccccc5o4)C3)c(N)c2c1C`, for which, in [1], the half-maximal effective concentration (EC50) was determined as 419 nM. The %max in data set [2] was found to be 89%.
In the case of `Cc1nnc2sc(C(=O)NC3CN(c4ccc(S(=O)(=O)C(F)(F)F)cc4)C3)c(N)c2c1C`, the EC50 in data set [1] amounted to 934 nM. In addition, in [2], the %max turned out to be 86%.
With `Cc1nnc2sc(C(=O)NC3CN(C(=O)Oc4ccccc4)C3)c(N)c2c1C`, the 50% effective concentration (EC50) came out at 23 nM in [1] and 2650 nM in data set [7]. For the same molecule, the %max in [2] was determined as 96%. Further, the half-life in data set [8] was below 30 min.
As to `Cc1nnc2sc(C(=O)NC3CN(C(=O)c4ccccn4)C3)c(N)c2c1C`, in [1], the EC50 was determined as 564 nM. The %max in data set [2] was 91%.
The like results for `Cc1nnc2sc(C(=O)NC3CN(c4ccc(S(=O)(=O)C(F)F)cc4)C3)c(N)c2c1C` were, in that order, 325 nM and 75%.
Consider `COc1ccc(N2CC(NC(=O)c3sc4nnc(C)c(C)c4c3N)C2)cc1`, for which the concentration giving a half-maximal response (EC50) in data set [1] came to 1290 nM. Also, the %max in data set [2] was found to be 81%.
In the case of `Cc1nnc2sc(C(=O)NC3CN(c4cncnc4)C3)c(N)c2c1C`, the EC50 in [1] was 41 nM and 38.9 nM. In data set [2], the %max was 89%. In data set [4], this molecule registered a Kp at 0.25 h below 0.05.
Regarding `COc1cccc(N2CC(NC(=O)c3sc4nnc(C)c(C)c4c3N)C2)c1`, the concentration giving a half-maximal response (EC50) in data set [1] was 141 nM and 132 nM. The %max in [2] was 77%.
Regarding `Cc1cccc(OC(=O)N2CC(NC(=O)c3sc4nnc(C)c(C)c4c3N)C2)c1`, the EC50 in data set [1] stood at 67 nM. For the same molecule, in data set [2], the %max was 85%.
`Cc1nnc2sc(C(=O)NC3CN(c4nc5ccccc5s4)C3)c(N)c2c1C`: the 50% effective concentration (EC50) in data set [1] stood at 439 nM. In data set [2], the %max stood at 87%.
Regarding `Cc1nnc2sc(C(=O)NC3CN(c4ccccc4)C3)c(N)c2c1C`, the values for the EC50 in [1] and in data set [7] were 25 nM and 1780 nM, respectively. The %max was 85% in [2] and 58% in data set [10]. The clearance in data set [5] was 45 mL/min/kg. The Kp in [4] turned out to be 0.57. Further, the “K(p,uu,brain)” value in [9] was 0.73.
In the case of `Cc1nnc2sc(C(=O)NC3CN(c4nc5cccnc5s4)C3)c(N)c2c1C`, the concentration for a half-maximal effect (EC50) was 106 nM in data set [1] and 220 nM in data set [7]. The %max in [2] is 81%. In data set [4], this molecule came in with a concentration ratio (Kp) of 0.17. Also, in data set [9], the “K(p,uu,brain)” value is 1.3. Further, the Activity in the data set with Rattus norvegicus [3] was 16%.
Regarding `Cc1nnc2sc(C(=O)NC3CN(S(=O)(=O)c4ccccc4)C3)c(N)c2c1C`, the half-maximal effective concentration (EC50) in data set [1] was 268 nM and 263 nM. Further, the %max in [2] came out at 70%.
`Cc1nnc2sc(C(=O)NC3CN(C(=O)c4ccncc4)C3)c(N)c2c1C`: the values for the concentration giving a half-maximal response (EC50) in [1] and in data set [7] were 179 nM and above 10000 nM, respectively. The %max in data set [2] turned out to be 85%. In data set [5], this molecule displayed a clearance of 3.1 mL/min/kg. For the same molecule, in data set [4], the Kp amounted to 0.03. Further, the “K(p,uu,brain)” value in data set [9] is listed as 0.37. The efflux ratio in the data set on MDR1 came to 96.
For the molecule `Cc1nnc2sc(C(=O)NC3CN(c4cccnc4F)C3)c(N)c2c1C`, in data set [1], the EC50 amounted to 29 nM. The %max in data set [2] turned out to be 82%.
On to `Cc1nnc2sc(C(=O)NC3CN(c4ccnc(Cl)c4)C3)c(N)c2c1C`, for which the EC50 in data set [1] amounted to 185 nM. For the same molecule, the %max in data set [2] stood at 87%.
As for `Cc1nnc2sc(C(=O)NC3CN(c4ccccc4F)C3)c(N)c2c1C`, the EC50 in data set [1] amounted to 28 nM. For the same molecule, the %max in [2] stood at 82%.
With `Cc1nnc2sc(C(=O)NC3CN(c4cccnc4)C3)c(N)c2c1C`, the half-maximal effective concentration (EC50) in data set [1] was 34 nM and 33.1 nM. Further, the %max in data set [2] was found to be 96%. The Kp at 0.25 h in [4] is below 0.05.
For the molecule `Cc1nnc2sc(C(=O)NC3CN(c4ccncc4Cl)C3)c(N)c2c1C`, in [1], the concentration giving a half-maximal response (EC50) came out at 8 nM. Further, the %max in data set [2] was 86%. In the data set filed under Rattus norvegicus [6], the Drug metabolism entry is recorded as “Metabolite_Detected”.

For the origin of these results see ChEMBL document CHEMBL4033702, “Challenges in the development of an M4 PAM preclinical candidate: The discovery, SAR, and in vivo characterization of a series of 3-aminoazetidine-derived amides” (Bioorg Med Chem Lett, 2017).
